Measured values reported in ChEMBL document CHEMBL2057071, “Hit-to-lead investigation of a series of novel combined dopamine D2 and muscarinic M1 receptor ligands with putative antipsychotic and pro-cognitive potential” (Bioorg Med Chem Lett, 2012).

Key:
[1] = target: T1, Muscarinic acetylcholine receptor M1 (Homo sapiens, UniProt P11229); assay: Agonist activity at human M1 receptor expressed in CHO-K1 cells assessed as calcium mobilization for 6 mins by Calcium4-based staining; assay type: functional, cell-based
T1 sequence (P11229 whole entry): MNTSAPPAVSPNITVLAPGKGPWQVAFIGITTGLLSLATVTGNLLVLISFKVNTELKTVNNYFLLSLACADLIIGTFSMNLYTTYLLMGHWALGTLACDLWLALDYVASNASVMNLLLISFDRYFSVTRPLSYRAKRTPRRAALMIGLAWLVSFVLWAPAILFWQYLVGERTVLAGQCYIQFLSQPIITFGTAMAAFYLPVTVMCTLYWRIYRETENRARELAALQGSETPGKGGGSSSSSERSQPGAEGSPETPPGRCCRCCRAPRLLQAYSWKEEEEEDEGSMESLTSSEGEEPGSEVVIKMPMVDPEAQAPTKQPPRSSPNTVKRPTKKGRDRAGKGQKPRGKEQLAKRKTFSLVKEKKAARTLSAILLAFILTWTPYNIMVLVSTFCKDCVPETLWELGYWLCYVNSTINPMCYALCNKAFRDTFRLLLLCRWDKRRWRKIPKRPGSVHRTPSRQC

Liver microsomes [2] = assay: Intrinsic clearance in human liver microsomes at 1 uM after 60 mins; assay type: ADME, Microsome; settings: 1 h
[3] = target: Voltage-gated inwardly rectifying potassium channel KCNH2 (Homo sapiens, UniProt Q12809); assay: Inhibition of human ERG expressed in CHO cells after 30 mins by Rb+ flux assay
D(2) dopamine receptor [4] = target: T2, D(2) dopamine receptor (Homo sapiens, UniProt P14416); assay: Displacement of [3H]raclopride from human D2L receptor expressed in CHO cells after 60 mins by scintillation proximity assay; assay type: cell-based
[5] = target: Muscarinic acetylcholine receptor M3 (Homo sapiens) (UniProt P20309); assay: Agonist activity at human muscarinic M3 receptor expressed in BHK-21 cells assessed as calcium mobilization atb 10 uM for 6 mins by Calcium4-based staining relative to acetylcholine; assay type: functional, cell-based
[6] = target: T3, Muscarinic acetylcholine receptor M1 (Homo sapiens) (UniProt P11229); assay: Agonist activity at human M1 receptor expressed in CHO-K1 cells assessed as calcium mobilization at 10 uM for 6 mins by Calcium4-based staining; assay type: functional, cell-based
T3 sequence (whole entry): T1 sequence (P11229 whole entry)
Procedure, shortened: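 Functional agonism read as percent activity at 10 µM test concentration when no EC₅₀ could be established; means of two experiments.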

[7] = Lipophilicity, logP of the compound; assay type: physicochemical; settings: octanol/water
[8] = Dissociation constant, pKa of the compound; assay type: physicochemical
[9] = target: T4, Muscarinic acetylcholine receptor M5 (Homo sapiens) (UniProt P08912); assay: Agonist activity at human muscarinic M5 receptor expressed in BHK-21 cells assessed as calcium mobilization at 10 uM for 6 mins by Calcium4-based staining relative to acetylcholine; assay type: functional, cell-based
T4 sequence (whole entry): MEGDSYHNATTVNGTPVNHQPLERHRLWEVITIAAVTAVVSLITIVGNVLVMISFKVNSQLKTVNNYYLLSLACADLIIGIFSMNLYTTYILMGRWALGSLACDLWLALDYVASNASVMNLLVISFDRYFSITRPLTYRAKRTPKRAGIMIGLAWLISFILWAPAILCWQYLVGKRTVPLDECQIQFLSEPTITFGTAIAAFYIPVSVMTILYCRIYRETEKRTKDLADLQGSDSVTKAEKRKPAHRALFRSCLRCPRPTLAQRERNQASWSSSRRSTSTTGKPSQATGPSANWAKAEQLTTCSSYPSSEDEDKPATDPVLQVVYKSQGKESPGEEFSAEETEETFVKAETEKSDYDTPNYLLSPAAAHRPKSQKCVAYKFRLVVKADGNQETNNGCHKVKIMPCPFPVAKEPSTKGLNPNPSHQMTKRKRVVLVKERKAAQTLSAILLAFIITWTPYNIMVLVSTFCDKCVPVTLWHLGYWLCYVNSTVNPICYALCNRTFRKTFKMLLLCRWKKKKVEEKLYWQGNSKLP

[10] = target: T5, Muscarinic acetylcholine receptor M4 (Homo sapiens) (UniProt P08173); assay: Agonist activity at human muscarinic M4 receptor expressed in BHK-21 cells assessed as calcium mobilization at 10 uM for 6 mins by Calcium4-based staining relative to acetylcholine; assay type: functional, cell-based
T5 sequence (whole entry): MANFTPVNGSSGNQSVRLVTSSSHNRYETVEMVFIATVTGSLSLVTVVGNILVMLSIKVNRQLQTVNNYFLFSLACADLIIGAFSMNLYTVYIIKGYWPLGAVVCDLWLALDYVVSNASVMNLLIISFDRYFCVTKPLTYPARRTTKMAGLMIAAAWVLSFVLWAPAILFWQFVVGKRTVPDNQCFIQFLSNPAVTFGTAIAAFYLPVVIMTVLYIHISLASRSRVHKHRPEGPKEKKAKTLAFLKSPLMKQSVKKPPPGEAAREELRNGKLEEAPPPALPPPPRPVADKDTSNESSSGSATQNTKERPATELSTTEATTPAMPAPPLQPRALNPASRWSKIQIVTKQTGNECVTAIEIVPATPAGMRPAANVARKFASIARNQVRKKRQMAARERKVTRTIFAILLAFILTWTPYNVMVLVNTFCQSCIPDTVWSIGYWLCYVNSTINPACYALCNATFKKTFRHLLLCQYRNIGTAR

[11] = target: T6, Muscarinic acetylcholine receptor M2 (Homo sapiens) (UniProt P08172); assay: Agonist activity at human muscarinic M2 receptor expressed in CHO-K1 cells assessed as calcium mobilization at 10 uM for 6 mins by Calcium4-based staining relative to acetylcholine; assay type: functional, cell-based
T6 sequence (whole entry): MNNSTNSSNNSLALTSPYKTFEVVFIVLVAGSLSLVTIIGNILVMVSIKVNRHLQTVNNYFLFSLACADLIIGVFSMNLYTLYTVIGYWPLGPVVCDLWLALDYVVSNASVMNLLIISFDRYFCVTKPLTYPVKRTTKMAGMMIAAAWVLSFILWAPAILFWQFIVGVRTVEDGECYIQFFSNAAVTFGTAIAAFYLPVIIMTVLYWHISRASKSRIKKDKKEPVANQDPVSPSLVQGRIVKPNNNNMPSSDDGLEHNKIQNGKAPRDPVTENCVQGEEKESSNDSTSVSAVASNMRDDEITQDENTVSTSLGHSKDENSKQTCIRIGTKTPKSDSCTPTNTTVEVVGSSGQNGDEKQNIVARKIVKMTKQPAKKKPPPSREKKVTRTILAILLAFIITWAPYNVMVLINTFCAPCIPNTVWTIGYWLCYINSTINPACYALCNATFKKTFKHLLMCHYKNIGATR

[12] = target: Muscarinic acetylcholine receptor M1 (Homo sapiens, UniProt P11229, Y381A); assay: Agonist activity at human muscarinic M1 receptor Y381A mutant expressed in BHK-21 cells assessed as calcium mobilization for 6 mins by Calcium4-based staining; assay type: functional, cell-based
Hepatocyte = assay: Intrinsic clearance in Sprague-Dawley rat hepatocytes at 1 uM after 60 mins; assay type: ADME, cell-based; settings: 1 h
Liver microsomes [13] = assay: Intrinsic clearance in rat liver microsomes at 1 uM after 60 mins; assay type: ADME, Microsome; settings: 1 h
[14] = Plasma clearance in […] Sprague-Dawley rat; assay type: ADME, organism-based
D(2) dopamine receptor [15] = target: T2, D(2) dopamine receptor; assay: Displacement of [3H]raclopride from human D2L receptor expressed in CHO cells at 10 uM after 60 mins by scintillation proximity assay; assay type: cell-based

T2 sequence (P14416 whole entry): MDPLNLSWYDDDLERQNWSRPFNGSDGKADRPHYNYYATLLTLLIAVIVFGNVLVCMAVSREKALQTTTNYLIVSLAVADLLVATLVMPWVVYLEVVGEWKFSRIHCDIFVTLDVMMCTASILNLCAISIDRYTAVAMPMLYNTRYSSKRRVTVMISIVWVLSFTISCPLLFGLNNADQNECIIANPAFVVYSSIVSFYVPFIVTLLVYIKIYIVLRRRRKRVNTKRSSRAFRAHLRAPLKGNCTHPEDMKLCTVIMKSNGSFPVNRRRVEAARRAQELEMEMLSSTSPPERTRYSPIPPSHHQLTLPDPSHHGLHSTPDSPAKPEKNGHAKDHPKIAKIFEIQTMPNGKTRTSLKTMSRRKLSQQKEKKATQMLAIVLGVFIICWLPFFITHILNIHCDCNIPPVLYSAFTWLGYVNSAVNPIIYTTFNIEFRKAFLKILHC
Sequence of Voltage-gated inwardly rectifying potassium channel KCNH2 (Q12809 whole entry): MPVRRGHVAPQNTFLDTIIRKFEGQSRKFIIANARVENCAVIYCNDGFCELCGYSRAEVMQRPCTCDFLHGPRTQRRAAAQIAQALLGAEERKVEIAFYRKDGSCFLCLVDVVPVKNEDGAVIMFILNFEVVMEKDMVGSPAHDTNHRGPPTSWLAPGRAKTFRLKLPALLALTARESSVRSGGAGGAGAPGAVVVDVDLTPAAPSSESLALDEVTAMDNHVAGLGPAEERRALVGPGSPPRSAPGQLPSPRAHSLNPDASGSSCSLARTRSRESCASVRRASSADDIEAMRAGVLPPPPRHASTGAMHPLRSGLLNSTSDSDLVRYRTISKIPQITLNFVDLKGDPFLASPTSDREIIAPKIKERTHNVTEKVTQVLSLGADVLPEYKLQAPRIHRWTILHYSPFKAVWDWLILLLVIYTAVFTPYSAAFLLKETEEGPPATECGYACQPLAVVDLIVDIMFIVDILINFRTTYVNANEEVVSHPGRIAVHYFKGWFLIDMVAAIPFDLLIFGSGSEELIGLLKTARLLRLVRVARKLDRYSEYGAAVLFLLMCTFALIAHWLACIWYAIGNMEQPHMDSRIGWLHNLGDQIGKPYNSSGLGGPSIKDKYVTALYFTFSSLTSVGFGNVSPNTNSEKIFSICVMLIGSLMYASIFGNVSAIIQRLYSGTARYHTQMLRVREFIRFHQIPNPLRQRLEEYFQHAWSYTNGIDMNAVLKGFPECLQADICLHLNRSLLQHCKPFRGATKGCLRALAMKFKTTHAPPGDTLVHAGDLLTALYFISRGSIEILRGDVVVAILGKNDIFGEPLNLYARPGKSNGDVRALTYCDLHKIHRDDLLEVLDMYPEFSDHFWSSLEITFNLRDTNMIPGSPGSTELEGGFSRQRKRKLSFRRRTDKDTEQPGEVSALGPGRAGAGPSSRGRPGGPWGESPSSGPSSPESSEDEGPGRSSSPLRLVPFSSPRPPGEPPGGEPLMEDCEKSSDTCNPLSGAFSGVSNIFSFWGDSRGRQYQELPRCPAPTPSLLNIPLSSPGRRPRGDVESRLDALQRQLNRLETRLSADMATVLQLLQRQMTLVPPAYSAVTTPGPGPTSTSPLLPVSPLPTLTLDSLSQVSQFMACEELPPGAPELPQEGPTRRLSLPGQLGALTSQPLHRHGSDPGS
Sequence of Muscarinic acetylcholine receptor M3 (Homo sapiens) (P20309 whole entry, looked up): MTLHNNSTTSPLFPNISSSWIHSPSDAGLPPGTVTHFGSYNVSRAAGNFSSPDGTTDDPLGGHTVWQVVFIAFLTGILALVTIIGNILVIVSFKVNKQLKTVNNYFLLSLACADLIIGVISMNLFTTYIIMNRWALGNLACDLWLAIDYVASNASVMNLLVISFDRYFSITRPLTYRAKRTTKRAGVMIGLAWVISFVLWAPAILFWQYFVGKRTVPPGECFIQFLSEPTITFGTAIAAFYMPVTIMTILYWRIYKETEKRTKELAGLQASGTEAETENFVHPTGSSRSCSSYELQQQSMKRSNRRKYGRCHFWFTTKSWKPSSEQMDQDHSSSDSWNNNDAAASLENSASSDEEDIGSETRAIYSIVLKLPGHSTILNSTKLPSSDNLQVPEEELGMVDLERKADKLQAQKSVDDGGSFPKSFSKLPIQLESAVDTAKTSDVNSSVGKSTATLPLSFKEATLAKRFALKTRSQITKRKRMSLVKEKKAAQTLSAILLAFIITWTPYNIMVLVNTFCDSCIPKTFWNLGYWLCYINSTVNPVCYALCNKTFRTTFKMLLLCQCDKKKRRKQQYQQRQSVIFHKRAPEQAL
Sequence of Muscarinic acetylcholine receptor M1 (Homo sapiens, UniProt P11229, Y381A) (P11229 whole entry Y381A): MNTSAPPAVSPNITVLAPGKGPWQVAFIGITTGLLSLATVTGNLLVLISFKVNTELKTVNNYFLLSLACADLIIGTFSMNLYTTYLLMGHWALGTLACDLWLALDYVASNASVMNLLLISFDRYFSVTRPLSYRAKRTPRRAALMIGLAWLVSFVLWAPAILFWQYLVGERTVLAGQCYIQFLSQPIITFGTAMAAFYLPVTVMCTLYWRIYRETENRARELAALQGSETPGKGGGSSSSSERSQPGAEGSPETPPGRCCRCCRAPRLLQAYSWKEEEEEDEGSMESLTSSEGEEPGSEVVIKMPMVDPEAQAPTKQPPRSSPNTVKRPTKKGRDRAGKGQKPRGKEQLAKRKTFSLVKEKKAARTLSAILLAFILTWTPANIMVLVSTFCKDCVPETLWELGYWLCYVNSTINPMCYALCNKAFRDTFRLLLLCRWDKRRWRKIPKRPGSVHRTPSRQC

SMILES	EC50 [1] [nM]	CLH (Liver microsomes [2]) [L/min]	IC50 [3] [nM]	Ki (D(2) dopamine receptor [4]) [nM]	Emax [6] [%]	also measured
O=C1COc2ccccc2N1CCCN1CCC(n2c(=O)[nH]c3ccncc32)CC1	1200	0.9	> 50000	> 9500		
O=C1CCc2c(F)cccc2N1CCCN1CCC(n2c(=O)[nH]c3ccccc32)CC1	68	4.2		60		
CC(=O)OCC[N+](C)(C)C						Emax [5]: 100%
O=C1COc2ccccc2N1CCCN1CCC(n2c(=O)[nH]c3c(F)cccc32)CC1	110	13	3400	15		
O=C1CCc2cnccc2N1CCCN1CCC(n2c(=O)[nH]c3ccccc32)CC1		9.4		1100	0	
O=C1COc2ccccc2N1CCCN1CCC(n2c(=O)[nH]c3cccc(F)c32)CC1		12		41	22	
O=C1COc2ccccc2N1CCCN1CCC(n2c(=O)[nH]c3cnccc32)CC1		1.7	46000	1350	4	
O=C1CCc2ccccc2N1CCCN1CCC(c2ccc3[nH]ccc3c2)CC1	160	9	4400	42		logP [7]: 4.1; pKa [8]: 9
O=C1CCc2ccccc2N1CCCN1CCC(n2c(=O)[nH]c3ccccc32)CC1	110	3.9		9.5		logP [7]: 2.8; pKa [8]: 7.6; Emax [9]: 0%; Emax [10]: 8%; Emax [5]: 0%; Emax [11]: 0%; EC50 [12]: 6.3 nM; CLH (Hepatocyte): 160 mL/min; CLH (Liver microsomes [13]): 130 mL/min; CL/F [14]: 50 mL/min/kg
O=C(Cc1ccccc1)NC1CCN(CCCN2C(=O)COc3ccccc32)CC1		3.4	20000	> 5000		logP [7]: 2.4; pKa [8]: 7.9
O=C1CCc2cccc(F)c2N1CCCN1CCC(n2c(=O)[nH]c3ccccc32)CC1	300	5.5		95		
O=C1COc2ccccc2N1CCCN1CCC(n2c(=O)[nH]c3ccc(F)cc32)CC1	44	8.7	4400	14		
O=C1CCc2ccncc2N1CCCN1CCC(n2c(=O)[nH]c3ccccc32)CC1		3.6			7	Activity (D(2) dopamine receptor [15]): 55%
O=C1COc2ccccc2N1CCCN1CCC(n2c(=O)[nH]c3cccnc32)CC1	1700	3.5	13000	1250		
O=C1CCc2cccnc2N1CCCN1CCC(n2c(=O)[nH]c3ccccc32)CC1	20	1.3		600		
O=C1CCc2ccccc2N1OCCN1CCC(n2c(=O)[nH]c3ccccc32)CC1		2.3		55	31	
O=C1COc2ccccc2N1CCCN1CCC(n2c(=O)[nH]c3ccccc32)CC1	73	5.1		16		
O=C1CCc2ccc(F)cc2N1CCCN1CCC(n2c(=O)[nH]c3ccccc32)CC1		7.8		90	23	
O=C1COc2ccccc2N1CCCN1CCC(n2c(=O)[nH]c3cc(F)ccc32)CC1	66	8.8	1900	2.5		
O=C1CCc2ncccc2N1CCCN1CCC(n2c(=O)[nH]c3ccccc32)CC1	12	2.8		2200		
O=C1CCc2cc(F)ccc2N1CCCN1CCC(n2c(=O)[nH]c3ccccc32)CC1		6.2		6.5	24	
O=c1[nH]c2ccccc2n1C1CCN(CCOc2ccccc2)CC1 [OXIPEROMIDE]	400	1.4		5.5		logP [7]: 3.4; pKa [8]: 7.4
O=C1COc2ccccc2N1CCCN1CCC(n2c(=O)[nH]c3ncccc32)CC1		2.6		650	8	
